Bioassay records deposited in PubChem by several laboratories.
KCNQ1 pot – potentiators or activators of human KCNQ1 potassium channel. P51787. CHO-K1 KCNQ1, thallium flux FluxOR fluorescence; hits give high values. B-score at 10 µM. hit rate 0.35% among 310,000. AID 2648;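 active = fluorescence ratio B-score, a plate-corrected score, at least three library SD, with initial intensity B-score within 5 SD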
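System: CHO-K1 cells stably expressing KCNQ1 / Medium: assay buffer for compound exposure, DMSO matched across wells / Reagent: thallium- and potassium-containing depolarizing buffer / Compound: one concentration, matched DMSO / Incubation: 20 min compound pretreatment at room temperature / Measured by: kinetic FluxOR fluorescence, 10 s baseline plus 110 s post-stimulus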
Cl transport mod – modulates chloride dependent transport by human KCC2 | hit rate 2.2% among 190,000 | Q9H2X9 | KCC2 cells, thallium flux FluoZin-2 fluorescence | B-score of Tl+ flux slope (higher = more flux/activation; lower = inhibition) at 10 µM | AID 1456;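 active = thallium flux slope and its plate-corrected score both differing from the plate sample mean at a set confidence after two filtering rounds, in either direction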;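 also: slope of fluorescence scaled to starting intensity during 10 to 20 s after thallium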
KCNQ1 block – inhibitors of human KCNQ1 potassium channel; CHO-K1 KCNQ1, FluxOR thallium flux fluorescence; hits give high values; hit rate 1.3% among 310,000; B-score at 10 µM;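 active = compounds whose thallium flux B-score, printed positive for inhibition, exceeds three library SD while starting fluorescence stays within three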;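 also: channel opened by potassium depolarization with thallium stimulus after 20 min compound exposure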
KCNK3 block – human KCNK3 channel inhibition, primary screen. B-score at 10 µM. CHO-KCNK3 thallium flux, FluxOR fluorescence; hits give low values. hit rate 0.84% among 340,000;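 active = B-score under library mean minus 4 SD, starting fluorescence ratio at most library mean plus 5 SD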;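 also: more negative B-score means stronger inhibition of thallium flux through KCNK3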
Target sequence (O14649 whole entry, looked up): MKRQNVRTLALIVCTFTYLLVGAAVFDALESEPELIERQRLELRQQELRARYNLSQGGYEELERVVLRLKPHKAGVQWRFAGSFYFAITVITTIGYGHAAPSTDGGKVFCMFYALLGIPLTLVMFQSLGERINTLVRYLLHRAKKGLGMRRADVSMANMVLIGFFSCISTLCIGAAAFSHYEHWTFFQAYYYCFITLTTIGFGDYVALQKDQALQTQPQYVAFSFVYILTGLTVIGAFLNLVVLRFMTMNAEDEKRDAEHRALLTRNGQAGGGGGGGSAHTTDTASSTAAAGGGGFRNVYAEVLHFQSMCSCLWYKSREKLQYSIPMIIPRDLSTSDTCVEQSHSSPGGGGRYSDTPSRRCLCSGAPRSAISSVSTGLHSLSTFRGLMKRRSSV
hERG protect – compounds protecting human hERG from proarrhythmic drug block | Q12809 | CHO-hERG, FluxOR thallium flux, dofetilide IC70 present | activation (rescue from dofetilide block), less the hit threshold, % at 10 µM | hit rate 0.51% among 310,000 | AID 1511;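 active = activation above the mean of controls blocked by dofetilide plus 5 SD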;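 also: thallium influx through hERG after potassium depolarization seen as dye fluorescence rise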
KCNK9 block – human KCNK9 channel inhibition; HEK293 KCNK9, FluxOR thallium flux fluorescence; hits give low values; Q9NPC2; hit rate 1.2% among 310,000; AID 488922; B-score at 10 µM;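 active = ratio B-score over 3 SD below the library mean, with starting fluorescence within 5 SD of its mean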;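 also: negative B-score means less thallium flux so channel inhibition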
Target sequence (Q9NPC2 whole entry, looked up): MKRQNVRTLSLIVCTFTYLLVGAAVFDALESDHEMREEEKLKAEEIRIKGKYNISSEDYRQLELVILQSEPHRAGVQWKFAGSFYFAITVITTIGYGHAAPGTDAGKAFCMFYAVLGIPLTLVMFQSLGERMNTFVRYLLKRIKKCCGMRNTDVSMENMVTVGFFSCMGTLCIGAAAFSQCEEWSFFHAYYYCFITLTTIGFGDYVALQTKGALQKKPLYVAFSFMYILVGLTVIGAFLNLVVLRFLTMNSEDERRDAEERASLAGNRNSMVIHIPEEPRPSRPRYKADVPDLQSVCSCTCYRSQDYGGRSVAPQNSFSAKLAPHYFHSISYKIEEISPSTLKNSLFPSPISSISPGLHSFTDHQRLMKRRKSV
KCC2 sec1 – KCC2 (human) modulation, secondary assay; shares compounds with Cl transport mod; HEK293-KCC2, thallium flux, FluoZin2 fluorescence; hits give high values; normalised thallium flux (F/F0 slope) at 10 µM; hit rate 15% among 3,700; AID 1713;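 active = thallium flux slope above the same plate's solvent-only control mean plus 3 SD; inconclusive = the two replicate wells disagree; inactive = no significant difference from solvent-only control wells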
KCC2 bumet counter – thallium flux despite bumetanide block in KCC2 cells, secondary assay 3; shares compounds with Cl transport mod; HEK293-KCC2 + bumetanide/ouabain, thallium flux FluoZin2; hits give high values; normalized thallium flux at 10 µM; hit rate 49% among 3,700;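 active = thallium entry rate above the same plate's blocked-transporter control wells by more than 3 SD; inconclusive = the two repeat wells disagree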;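 also: raw slope of fluorescence over initial fluorescence between 10 and 20 s after thallium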
KCC2 secondary2 – confirmation of human KCC2 transport modulators. shares compounds with Cl transport mod. hit rate 23% among 3,700. HEK293-KCC2, thallium flux FluoZin2 fluorescence; actives lie on both sides; F/F0 rise rate, 10–20 s post-thallium. AID 1715. normalized thallium flux at 10 µM;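 active = thallium flux slope more than 3 SD above or below the plate's solvent-only control mean, mostly below; inconclusive = the two repeat wells disagreed; inactive = no significant shift from solvent-only controls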
HEK counter1 – parental HEK flux effect, counter-screen; shares compounds with Cl transport mod; HEK293 parental cells, thallium flux FluoZin2, ouabain; baseline-ratio fluorescence slope, 10–20 s after thallium; thallium flux rate (normalised fluorescence) at 10 µM; hit rate 46% among 3,700; AID 1716;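 active = thallium flux rate significantly above the same plate's solvent-only control wells, beyond their mean plus 3 SD; inconclusive = the two replicate wells gave conflicting results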
KCC2 retest ouab – modulates human KCC2 on retest with ouabain | shares compounds with Cl transport mod | HEK293-KCC2, thallium flux FluoZin2 fluorescence; bidirectional: low = inhibitor, high = activator | raw Tl+ flux slope (below DMSO = inhibition, above = activation) at 10 µM | hit rate 48% among 3,700;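 active = thallium flux slope beyond 3 SD from same-plate DMSO control mean in most replicates, usually higher, sometimes lower; inconclusive = repeat tests gave conflicting results; inactive = no significant difference from controls in most replicates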;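 also: slope of initial-normalized fluorescence between seconds 10 and 20 after thallium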
HEK293 Tl flux2 – parental HEK flux effect, counter-screen 2; shares compounds with Cl transport mod; HEK293 parental, thallium flux FluoZin-2 fluorescence slope; thallium flux slope at 10 µM; hit rate 33% among 3,700; AID 1718;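 active = thallium flux slope above the same plate's solvent-control mean plus 3 SD in both duplicate wells; inconclusive = duplicate wells that disagreed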;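 also: run without ouabain in cells lacking the KCC2 cotransporter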
Large screens that a line does not name were inactive (follow-up assays come after a bar, where shown). Shown are actives, neighbours in structure and some others; about 4.1% of the full set was active somewhere.

CN(CC(=O)Nc1ccccc1C(=O)NC1CC1)Cc1ccccc1F	none (no result: KCNQ1 pot, Cl transport mod, KCNQ1 block, hERG protect, KCNK9 block)
O=C(NC(=S)N1CCN(c2nc(-c3ccccc3)cs2)CC1)c1cccnc1	Cl transport mod 33.6 | KCC2 sec1 0.0277 | KCC2 bumet counter 0.111 | KCC2 secondary2 inconclusive | HEK counter1 0.0415 | KCC2 retest ouab 0.0704 | HEK293 Tl flux2 0.0151
CC(=O)Nc1ccc(C(=O)N2CCCC2)cc1	Cl transport mod -4.54 | KCC2 sec1 inactive | KCC2 bumet counter inactive | KCC2 secondary2 inactive | HEK counter1 inactive | KCC2 retest ouab inactive | HEK293 Tl flux2 inactive
CCC1=NN(C(=O)c2ccc(Cl)cc2)C(O)(c2ccc(C)cc2)C1 (configuration not stated)	none (no result: Cl transport mod)
CCOC(=O)C1=C(O)/C(=C/c2ccc(OCC(=O)O)c(OC)c2)SC1=Nc1ccc(OCC)cc1	none
CN(Cc1ncc[nH]1)C(=O)CC1C(=O)NCCN1Cc1c(F)cccc1Cl (configuration not stated)	none
COc1cc(Cl)c(NS(=O)(=O)c2cc3[nH]c(=O)c(=O)[nH]c3cc2C)c(OC)c1	none (no result: Cl transport mod)
Cc1nc(NC(=S)NC(=O)c2cccs2)ccc1Br	KCNQ1 pot 13, Cl transport mod 36 | KCC2 sec1 0.014 | KCC2 bumet counter 0.11 | KCC2 secondary2 inactive | HEK counter1 0.038 | KCC2 retest ouab 0.042 | HEK293 Tl flux2 0.012
COC(=O)c1cnn(-c2ccc(F)cc2F)c1/C=N/NC(=S)NC(C)(C)C	Cl transport mod 7.82, KCNK9 block -6.99 | KCC2 sec1 inactive | KCC2 bumet counter 0.0512 | KCC2 secondary2 inactive | HEK counter1 0.0167 | KCC2 retest ouab inactive | HEK293 Tl flux2 inconclusive
CC(C)C[C@H](NC(=O)c1nc[nH]c1C(=O)NCC(=O)OC(C)(C)C)C(=O)OCc1ccccc1	none
COc1cc(/C=N/NC(=O)CN(Cc2ccccc2)S(=O)(=O)c2ccc3c(c2)OCCO3)ccc1O	Cl transport mod -4.4 | KCC2 sec1 inactive | KCC2 bumet counter inactive | KCC2 secondary2 inconclusive | HEK counter1 inactive | KCC2 retest ouab 0.014 | HEK293 Tl flux2 inactive
CCOc1ncccc1C(=O)OCCN1C(=O)c2ccccc2C1=O	Cl transport mod 5.78 | KCC2 sec1 inactive | KCC2 bumet counter inactive | KCC2 secondary2 inactive | HEK counter1 inactive | KCC2 retest ouab inactive | HEK293 Tl flux2 inactive
COc1ccc(CN2C3CCCC2CC(NC(=O)Nc2ccccc2)C3)cc1 (configuration not stated)	none
S=c1nc(-c2ccc(Br)cc2)[nH]c2ccccc12	KCNQ1 pot 111, Cl transport mod 93.2, hERG protect 31.5 | KCC2 sec1 0.0469 | KCC2 bumet counter 0.13 | KCC2 secondary2 0.0782 | HEK counter1 0.121 | KCC2 retest ouab 0.113 | HEK293 Tl flux2 0.0917
O=C(NCCCN1CCOCC1)c1ccc(/C=C2\Oc3ccccc3N(Cc3ccccc3F)C2=O)cc1	none (no result: Cl transport mod)
O=C(c1ccc(S(=O)(=O)c2cccc(Cl)c2)c([N+](=O)[O-])c1)N1CCN(c2ccccn2)CC1	Cl transport mod -4.97 | KCC2 sec1 inactive | KCC2 bumet counter inactive | KCC2 secondary2 0.0221 | HEK counter1 inactive | KCC2 retest ouab inconclusive | HEK293 Tl flux2 inactive
COc1ccccc1N1CCN(C(=O)c2cc3c(=O)n4cccc(C)c4nc3s2)CC1	none (no result: Cl transport mod)
COc1ccc(CCCc2nnc(SCC(=O)Nc3cc(C)c(C)cc3Br)o2)cc1	none
Cc1ccc(C(=S)N2CCN(Cc3ccccc3)CC2)cc1	Cl transport mod -3.3 | KCC2 sec1 inconclusive | KCC2 bumet counter inactive | KCC2 secondary2 inactive | HEK counter1 inactive | KCC2 retest ouab 0.015 | HEK293 Tl flux2 inactive
CCOC(=O)N=Nc1c(O)n(Cc2ccccc2)c2ccccc12	Cl transport mod 6.9 | KCC2 sec1 inactive | KCC2 bumet counter 0.013 | KCC2 secondary2 inactive | HEK counter1 0.012 | KCC2 retest ouab inactive | HEK293 Tl flux2 0.014
Cc1nn(-c2ccccc2)nc1C(=O)NNC(=O)c1ccc(C(F)(F)F)cc1	Cl transport mod 21.6 | KCC2 sec1 0.0227 | KCC2 bumet counter 0.0973 | KCC2 secondary2 inactive | HEK counter1 0.0352 | KCC2 retest ouab 0.0551 | HEK293 Tl flux2 0.0168
COc1cc(/C=C2\SC(=O)NC2=O)ccc1Oc1ccc([N+](=O)[O-])cc1[N+](=O)[O-]	Cl transport mod -4.19 | KCC2 sec1 inactive | KCC2 bumet counter 0.0101 | KCC2 secondary2 inactive | HEK counter1 inactive | KCC2 retest ouab inactive | HEK293 Tl flux2 inactive
O=C(N/N=C/c1cn(-c2ccccc2)nc1-c1ccc2c(c1)OCCO2)c1ccncc1	none
COc1ccc(S(=O)(=O)N(C)CC(=O)Nc2cccc(C(C)=O)c2)cc1	none
COc1cc(NS(=O)(=O)c2cc(C)ccc2OC)c(OC)cc1Cl	none (no result: Cl transport mod)
Cc1ccc(C)c(N(C)C(=O)COc2cc(=O)n(C)c3ccccc23)c1	Cl transport mod -4.08 | KCC2 sec1 inactive | KCC2 bumet counter inactive | KCC2 secondary2 inactive | HEK counter1 inactive | KCC2 retest ouab inactive | HEK293 Tl flux2 inactive
O=C(NC(=S)Nc1ccc(CN2CCOCC2)cc1)c1ccc(-c2ccc(Br)cc2)o1	Cl transport mod 5.3 (no result: KCNK3 block) | KCC2 sec1 inactive | KCC2 bumet counter inactive | KCC2 secondary2 inactive | HEK counter1 0.018 | KCC2 retest ouab inconclusive | HEK293 Tl flux2 inactive
COc1cccc(/C=N/NC(=O)CSc2cccc3cccnc23)c1	Cl transport mod 28 | KCC2 sec1 inactive | KCC2 bumet counter 0.03 | KCC2 secondary2 inactive | HEK counter1 inconclusive | KCC2 retest ouab 0.03 | HEK293 Tl flux2 inactive
CCOc1ccccc1N=Nc1c(C)[nH]n(C(N)=S)c1=O	none (no result: Cl transport mod)
O=[N+]([O-])c1ccc(Sc2cccc3cccnc23)c([N+](=O)[O-])c1	none (no result: Cl transport mod) | KCC2 sec1 0.0152 | KCC2 bumet counter 0.0525 | KCC2 secondary2 inactive | HEK counter1 inconclusive | KCC2 retest ouab 0.0351 | HEK293 Tl flux2 inactive
COC(=O)c1sccc1NC(=S)N1CCC(C)CC1	none (no result: Cl transport mod) | KCC2 sec1 inactive | KCC2 bumet counter inactive | KCC2 secondary2 inactive | HEK counter1 inactive | KCC2 retest ouab inactive | HEK293 Tl flux2 inactive
N#C/C(=C/c1ccc(N2CCCCC2)cc1)c1cccc(F)c1	none
